In ChEMBL document CHEMBL5137066, “Discovery of BLU-945, a Reversible, Potent, and Wild-Type-Sparing Next-Generation EGFR Mutant Inhibitor for Treatment-Resistant Non-Small-Cell Lung Cancer” (J Med Chem, 2022):

Assays:
[1] = target: T1, Epidermal growth factor receptor (Homo sapiens, UniProt P00533, L858R/T790M); assay: Inhibition of N-terminal GST tagged recombinant human EGFR L858R/T790M (669 to end residues) double mutant expressed in baculovirus infected Sf9 insect cells expression system using 5-FAM-EEPLYINSFPAKKK-CONH peptide as substrate preincubated for 10 mins followed by peptide substrate addition in presence of ATP
T1 sequence (P00533 25-1210 T790M/L858R limits assumed): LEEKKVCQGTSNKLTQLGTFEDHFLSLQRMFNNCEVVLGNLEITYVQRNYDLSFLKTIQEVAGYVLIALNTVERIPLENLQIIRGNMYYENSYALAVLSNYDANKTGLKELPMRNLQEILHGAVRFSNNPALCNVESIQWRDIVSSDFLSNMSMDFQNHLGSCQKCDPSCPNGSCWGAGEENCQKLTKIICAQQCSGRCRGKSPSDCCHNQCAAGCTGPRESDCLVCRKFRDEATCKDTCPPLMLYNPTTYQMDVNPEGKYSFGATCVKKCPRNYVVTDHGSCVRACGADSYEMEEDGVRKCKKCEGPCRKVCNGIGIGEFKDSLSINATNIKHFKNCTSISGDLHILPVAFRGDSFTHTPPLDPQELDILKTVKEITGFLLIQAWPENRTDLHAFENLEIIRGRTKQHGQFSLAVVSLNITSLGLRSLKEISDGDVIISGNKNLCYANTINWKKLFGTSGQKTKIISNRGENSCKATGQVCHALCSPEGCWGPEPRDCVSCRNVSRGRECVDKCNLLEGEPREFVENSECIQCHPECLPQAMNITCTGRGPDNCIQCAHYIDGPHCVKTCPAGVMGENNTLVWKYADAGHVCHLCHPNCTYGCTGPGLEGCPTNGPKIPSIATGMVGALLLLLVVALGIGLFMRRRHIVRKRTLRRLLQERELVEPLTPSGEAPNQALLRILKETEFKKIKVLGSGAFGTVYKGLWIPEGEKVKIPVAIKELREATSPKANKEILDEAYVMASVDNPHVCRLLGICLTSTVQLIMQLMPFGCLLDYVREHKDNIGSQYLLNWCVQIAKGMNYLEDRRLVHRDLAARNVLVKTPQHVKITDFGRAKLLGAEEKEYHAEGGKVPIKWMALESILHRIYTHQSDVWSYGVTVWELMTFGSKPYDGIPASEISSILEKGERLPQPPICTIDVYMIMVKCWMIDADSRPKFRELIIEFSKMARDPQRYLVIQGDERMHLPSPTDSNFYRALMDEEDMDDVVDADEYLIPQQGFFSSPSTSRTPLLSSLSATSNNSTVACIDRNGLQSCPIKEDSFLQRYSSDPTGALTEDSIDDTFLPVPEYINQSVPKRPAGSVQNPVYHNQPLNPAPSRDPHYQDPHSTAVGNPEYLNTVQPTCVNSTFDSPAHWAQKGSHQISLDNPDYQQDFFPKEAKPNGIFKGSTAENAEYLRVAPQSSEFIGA

[2] = (§1) Inhibition of N-terminal GST tagged recombinant human EGFR L858R/T790M/C790S (668 to end residues) triple mutant expressed in baculovirus infected Sf9 insect cells using 5-FAM-EEPLYINSFPAKKK-CONH peptide as substrate preincubated for 10 mins followed by peptide substrate addition in presence of ATP
[3] = target: T2, Epidermal growth factor receptor (Homo sapiens, UniProt P00533); assay: Inhibition of N-terminal GST tagged recombinant wild type human EGFR expressed in baculovirus infected Sf9 insect cells expression system using 5-FAM-EEPLYINSFPAKKK-CONH peptide as substrate preincubated for 10 mins followed by peptide substrate addition in presence of ATP
T2 sequence (P00533 whole entry): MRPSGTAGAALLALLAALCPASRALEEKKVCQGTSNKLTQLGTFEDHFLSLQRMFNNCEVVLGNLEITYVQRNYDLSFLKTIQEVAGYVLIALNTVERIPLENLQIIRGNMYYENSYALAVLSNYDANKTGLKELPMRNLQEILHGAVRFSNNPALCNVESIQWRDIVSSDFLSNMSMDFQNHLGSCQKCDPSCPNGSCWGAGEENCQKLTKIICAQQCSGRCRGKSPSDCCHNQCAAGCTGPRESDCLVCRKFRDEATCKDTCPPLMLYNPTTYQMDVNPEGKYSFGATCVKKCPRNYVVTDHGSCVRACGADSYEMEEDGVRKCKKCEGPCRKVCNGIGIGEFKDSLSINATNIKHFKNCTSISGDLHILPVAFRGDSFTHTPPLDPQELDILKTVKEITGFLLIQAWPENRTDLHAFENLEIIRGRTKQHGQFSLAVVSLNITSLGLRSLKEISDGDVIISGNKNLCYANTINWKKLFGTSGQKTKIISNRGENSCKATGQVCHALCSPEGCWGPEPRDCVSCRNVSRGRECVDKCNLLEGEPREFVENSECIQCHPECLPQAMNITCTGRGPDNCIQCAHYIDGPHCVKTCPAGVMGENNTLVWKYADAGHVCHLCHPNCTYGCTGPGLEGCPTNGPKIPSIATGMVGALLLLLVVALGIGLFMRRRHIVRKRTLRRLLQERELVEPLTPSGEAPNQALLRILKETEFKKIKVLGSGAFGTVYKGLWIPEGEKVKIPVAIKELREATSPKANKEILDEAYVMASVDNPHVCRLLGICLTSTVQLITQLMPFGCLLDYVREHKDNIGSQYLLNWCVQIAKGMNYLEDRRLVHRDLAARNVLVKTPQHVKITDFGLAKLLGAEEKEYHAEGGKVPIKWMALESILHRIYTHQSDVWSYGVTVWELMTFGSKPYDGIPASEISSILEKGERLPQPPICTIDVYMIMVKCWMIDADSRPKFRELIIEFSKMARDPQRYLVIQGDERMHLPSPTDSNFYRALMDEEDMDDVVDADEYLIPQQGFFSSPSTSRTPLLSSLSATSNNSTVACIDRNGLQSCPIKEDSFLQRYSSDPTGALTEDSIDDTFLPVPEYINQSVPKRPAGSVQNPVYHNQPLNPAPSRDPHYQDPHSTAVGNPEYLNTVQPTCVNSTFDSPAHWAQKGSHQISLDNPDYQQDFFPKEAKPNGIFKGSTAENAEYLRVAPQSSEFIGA

[4] = target: T1, Epidermal growth factor receptor; assay: Inhibition of EGF stimulated EGFR L858R/T790M double mutant phosphorylation in human NCI-H1975 cells preincubated for 4 to 5 hrs followed by EGF stimulation for 10 mins by AlphaLISA method; type: cell-based
[5] = Intrinsic clearance in human liver microsomes; type: ADME, Microsome; conditions: for Microsomal intrinsic clearance: microsomes
[6] = as §1, with “ex19del (746 to 750)/ L858R/C790S” for “L858R/T790M/C790S”, “cells expression system” for “cells”
[7] = target: T2, Epidermal growth factor receptor; assay: Inhibition of wild type EGFR in human A-431 cells preincubated for 4 to 5 hrs followed by EGF stimulation for 10 mins by AlphaLISA method; type: cell-based
[8] = Apparent permeability across apical to basolateral side in MDCK-MDR1 cells; type: ADME, cell-based, Canis lupus familiaris; conditions: dog
[9] = Efflux ratio of apparent permeability in MDCK-MDR1 cells; type: ADME, cell-based, Canis lupus familiaris; conditions: dog
[10] = Intrinsic clearance in human liver microsomes in presence of NADPH; type: ADME, Microsome
How it was run: (§2)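 Intrinsic clearance measured in isolated liver microsomes of each species with NADPH, expressed in μL/min/mg.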

[11] = Intrinsic clearance in cynomolgus monkey liver microsomes in presence of NADPH; type: ADME, Macaca fascicularis, Microsome; how it was run: as §2
[12] = Intrinsic clearance in human hepatocytes assessed per million cells; type: ADME, cell-based, Hepatocyte
How it was run: (§3)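 Intrinsic clearance measured in isolated hepatocytes of each species, expressed in μL/min/million cells.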

[13] = Intrinsic clearance in cynomolgus monkey hepatocytes assessed per million cells; type: ADME, cell-based, Macaca fascicularis, Hepatocyte; how it was run: as §3
[14] = Clearance in cynomolgus monkey at 0.5 mg/kg,iv; type: ADME, organism-based, Macaca fascicularis; conditions: in vivo
How it was run: (§4)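 Cynomolgus monkeys given a single IV bolus of 0.5 mg/kg in 5% DMSO + 5% kolliphor HS 15 + 90% saline. Clearance is plasma clearance after the bolus.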

[15] = Unbound clearance in cynomolgus monkey assessed as clearance/free fraction ratio at 0.5 mg/kg, iv; type: ADME, organism-based, Macaca fascicularis; conditions: in vivo
How it was run: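 Cynomolgus monkey, 0.5 mg/kg IV bolus in 5% DMSO/5% kolliphor HS 15/90% saline. Unbound clearance = in vivo plasma clearance divided by the free fraction. Free fraction comes from plasma protein binding measured by ultracentrifugation.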

[16] = Half life in cynomolgus monkey at 0.5 mg/kg, iv; type: ADME, organism-based, Macaca fascicularis; conditions: in vivo; how it was run: as §4
[17] = Clearance in Sprague-Dawley rat at 1 mg/kg, iv; type: ADME, organism-based; conditions: in vivo
How it was run: (§5)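 Sprague–Dawley rats (n = 3), single IV bolus of 1 mg/kg in 10% DMSO, 10% solutol, 80% of a 20% HP-β-CD solution (in water or in saline, depending on compound). Clearance is plasma clearance after the IV bolus.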

[18] = Half life in Sprague-Dawley rat at 1 mg/kg, iv; type: ADME, organism-based; conditions: in vivo; how it was run: as §5
[19] = Oral bioavailability in Sprague-Dawley rat at 5 mg/kg; type: ADME, organism-based; conditions: in vivo
How it was run: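 Sprague–Dawley rats (n = 3) received 1 mg/kg IV and 5 mg/kg PO. IV vehicle was 10% DMSO/10% solutol/80% (20% HP-β-CD). PO vehicle was a suspension in 20% solutol in 0.5% MC in water, or a solution matching the IV vehicle, depending on compound.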

SMILES	IC50 [1] [µM]	IC50 [2] [µM]	IC50 [3] [µM]	IC50 [4] [µM]	Microsomal intrinsic clearance [5] [µL/min/mg]	IC50 [6] [µM]	IC50 [7] [µM]	other results
CC(C)c1ncc(N2C[C@H](O)[C@H]2C)c2cnc(Nc3ccnc(N4CC[C@@H](O)[C@@](C)(F)C4)n3)cc12	0.0018	0.01	4.19	0.013	45	0.0081	–	–
CC(C)c1cnc(N2CC[C@H]2C)c2cnc(Nc3ccnc(N4CC[C@@H](O)[C@@](C)(F)C4)n3)cc12	0.0003	–	7.29	0.007	80	0.0008	9.96	–
CC(C)c1cnc(N2CC(C(=O)N(C)C)C2)c2cnc(Nc3ccnc(N4CC[C@@H](O)[C@@](C)(F)C4)n3)cc12	–	–	–	–	102	–	–	–
COCC1CN(c2ncc(C(C)C)c3cc(Nc4ccnc(N5CC[C@@H](O)[C@@](C)(F)C5)n4)ncc23)C1	0.011	0.025	–	0.04	–	0.024	–	–
CC[C@]1(F)CN(c2nccc(Nc3cc4c(C(C)C)ccc(N5C[C@H](CS(C)(=O)=O)[C@H]5C)c4cn3)n2)CC[C@H]1O	0.0005	0.0004	0.761	0.0018	–	–	0.709	Papp [8]: 6 10^-6 cm/s; efflux ratio [9]: 4; CLH [10]: 5.9 µL/min/mg; CLH [11]: 192 µL/min/mg; CLH [12]: 48 µL/min; CLH [13]: 204 uL/min/10^6 cells
CNC(=O)c1cnc(Nc2ccnc(N3CC[C@@H](O)[C@@H](F)C3)n2)cc1NC(C)C	0.099	0.105	> 10	0.42	9.1	–	> 25	–
CC(C)c1cnc(N2CCC2)c2cnc(Nc3ccnc(N4CC[C@@H](O)[C@@](C)(F)C4)n3)cc12	0.0021	0.012	–	0.02	106	0.0091	8.67	–
CC(C)c1ccc(N2C[C@H](O)[C@H]2C)c2cnc(Nc3ccnc(N4CC[C@@H](O)[C@@](C)(F)C4)n3)cc12	0.0005	0.0075	2.22	0.019	17	0.0055	–	–
CO[C@@H]1[C@H](O)CN(c2nccc(Nc3cc4c(C(C)C)ccc(N5C[C@H](CS(C)(=O)=O)[C@H]5C)c4cn3)n2)CC1(F)F	0.0007	–	0.81	0.0026	–	–	0.191	Papp [8]: 8 10^-6 cm/s; efflux ratio [9]: 2; CLH [10]: 19 µL/min/mg; CLH [11]: 25 µL/min/mg; CLH [12]: 16 µL/min; CLH [13]: 49 uL/min/10^6 cells; clearance [14]: 9.1 mL/min/kg; Ratio [15]: 294; half-life [16]: 4.5 h
CC(C)c1cnc(N2CCCC2)c2cnc(Nc3ccnc(N4CC[C@@H](O)[C@@](C)(F)C4)n3)cc12	–	0.0215	–	0.052	65	0.023	–	–
CNc1ncc(C(C)C)c2cc(Nc3ccnc(N4CC[C@@H](O)[C@@](C)(F)C4)n3)ncc12	–	–	–	–	31	–	–	–
CC(C)c1cnc(N2CC(O)C2)c2cnc(Nc3ccnc(N4CC[C@@H](O)[C@@](C)(F)C4)n3)cc12	0.0036	0.011	5.52	0.041	43	0.0081	–	–
CC(C)c1cnc(N2CC(CS(C)(=O)=O)C2)c2cnc(Nc3ccnc(N4CC[C@@H](O)[C@@](C)(F)C4)n3)cc12	–	–	–	–	9.6	–	–	clearance [17]: 67 mL/min/kg; half-life [18]: 1.6 h; F [19]: 2%
CC(C)c1ncc(N2CC[C@H]2C)c2cnc(Nc3ccnc(N4CC[C@@H](O)[C@@](C)(F)C4)n3)cc12	0.0022	0.009	3.42	0.023	159	0.006	–	–
CC(C)c1cnc(N2CC(C#N)C2)c2cnc(Nc3ccnc(N4CC[C@@H](O)[C@@](C)(F)C4)n3)cc12	–	0.0053	3.4	0.017	85	0.0048	–	–
CC(C)c1ccc(N2CC(CS(C)(=O)=O)C2)c2cnc(Nc3ccnc(N4CC[C@@H](O)[C@@](C)(F)C4)n3)cc12	–	–	–	–	–	–	–	Papp [8]: 17 10^-6 cm/s; clearance [17]: 20 mL/min/kg; half-life [18]: 3 h; F [19]: 85%
CC(C)c1cnc(N2C[C@H](O)[C@H]2C)c2cnc(Nc3ccnc(N4CC[C@@H](O)[C@@](C)(F)C4)n3)cc12	–	–	–	–	25	–	–	–
CC(C)c1nnc(N2CC[C@H]2C)c2cnc(Nc3ccnc(N4CC[C@@H](O)[C@@](C)(F)C4)n3)cc12	0.016	0.0127	8.17	0.025	96	0.0096	–	–
CNC(=O)C1CN(c2ncc(C(C)C)c3cc(Nc4ccnc(N5CC[C@@H](O)[C@@](C)(F)C5)n4)ncc23)C1	0.001	0.0011	–	0.032	–	0.0034	–	–
CC(C)c1cnc(N2CC[C@@H]2C)c2cnc(Nc3ccnc(N4CC[C@@H](O)[C@@](C)(F)C4)n3)cc12	0.106	0.113	–	0.21	–	0.11	–	–
COC1CN(c2ncc(C(C)C)c3cc(Nc4ccnc(N5CC[C@@H](O)[C@@](C)(F)C5)n4)ncc23)C1	0.0034	0.0072	–	0.024	91	0.0063	–	–
CNC(=O)c1cnc(Nc2ccnc(N3CCC(O)CC3)n2)cc1NC(C)C	0.29	0.266	> 10	0.914	4	–	> 25	–
CC(C)c1ccc(N2C[C@H](CS(C)(=O)=O)[C@H]2C)c2cnc(Nc3ccnc(N4CC[C@@](C)(O)[C@@H](F)C4)n3)cc12	0.0004	0.0005	1.09	0.0038	–	–	1.21	Papp [8]: 5 10^-6 cm/s; efflux ratio [9]: 3; CLH [10]: 5.1 µL/min/mg; CLH [11]: 23 µL/min/mg; CLH [12]: 3.2 µL/min; CLH [13]: 1.5 uL/min/10^6 cells; clearance [14]: 8.8 mL/min/kg; Ratio [15]: 170; half-life [16]: 4.8 h
CNc1ncc(C(C)C)c2cc(Nc3ccnc(N4CC[C@@H](O)[C@@H](F)C4)n3)ncc12	0.05	0.046	> 10	0.067	–	–	> 25	microsomal CLint ([5]; liver microsomes, read-out: CLH): 19.1 µL/min/mg
CC(C)c1cnc(N2C[C@H](CS(C)(=O)=O)[C@H]2C)c2cnc(Nc3ccnc(N4CC[C@@H](O)[C@@](C)(F)C4)n3)cc12	0.0002	–	0.27	0.0017	–	–	0.781	Papp [8]: 5 10^-6 cm/s; efflux ratio [9]: 16
